Bioassay records from PubChem.
Diaph act CS – diaphorase activation or chemical reduction counter-screen; Diaphorase/resazurin coupled assay, resorufin fluorescence, 16 min; hits give high values; 1 = vehicle wells, 0 = NADH-free wells; activation factor at 20 µM; actives 0.005% (n = 190,000); AID 1229;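 active = diaphorase activity raised at least twofold by the compound at 20 µM; inactive = activation factor below 2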
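Assay system: Purified diaphorase enzyme from Clostridium kluyveri | Amount: Enzyme 0.07 U/mL final | Dosing: Compound 20 µM once, DMSO 1% | Timing: 16 min reaction at room temperature | Detection: Fluorescence, excitation 544 nm and emission 590 nm | Evaluation: Higher resorufin formation from activation or reduction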
PMI act – activators of human phosphomannose isomerase. activation factor at 20 µM. purified human PMI, coupled resazurin fluorescence, 20 min; hits give high values; 1 = vehicle control, 0 substrate-free wells. actives 0.005% (n = 190,000);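 active = activation factor of 2 or more at 20 µM, relative to plate controls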
ROMK mod – modulates human ROMK potassium channel activity | P48048 | Tet-inducible ROMK, thallium flux fluorescence; actives lie on both sides | B-score at 10 µM | actives 2% (n = 130,000);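 active = signal ratio slope over the read window, or its plate-corrected B-score, at least 3 SD from the plate mean, either direction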;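 also: B-score of the F/F0 ratio slope over 7 to 12 s after thallium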
Target sequence (P48048 whole entry, looked up): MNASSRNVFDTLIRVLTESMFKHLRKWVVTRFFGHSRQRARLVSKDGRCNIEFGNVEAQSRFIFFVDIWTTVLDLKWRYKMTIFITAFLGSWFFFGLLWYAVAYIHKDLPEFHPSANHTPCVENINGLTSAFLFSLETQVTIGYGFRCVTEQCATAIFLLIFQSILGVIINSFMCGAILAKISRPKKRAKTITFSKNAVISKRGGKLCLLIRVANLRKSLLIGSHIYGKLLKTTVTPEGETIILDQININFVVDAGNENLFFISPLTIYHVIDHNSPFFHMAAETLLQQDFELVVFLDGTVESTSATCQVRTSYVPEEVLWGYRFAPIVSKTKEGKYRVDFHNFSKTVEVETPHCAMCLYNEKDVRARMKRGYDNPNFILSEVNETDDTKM
PMI act satM6P – increases human PMI activity with near-saturating mannose 6-phosphate. P34949. coupled PMI enzyme assay, resazurin fluorescence, 20 min; hits give high values; 1 = untreated enzyme, 0 = substrate-free blank. activation factor at 20 µM. actives 0.34% (n = 190,000). AID 1216;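 active = activation factor of 2 or more at 20 µM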
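Material: human phosphomannose isomerase with PGI, G6PDH, diaphorase coupling enzymes; amount: PMI at 15 ng/mL final; also added: Mannose-6-phosphate 1.0 mM (near-saturating) plus 0.22 mM NADP+; incubation: enzyme reaction with compound 20 min at room temperature; signal: resorufin fluorescence (Ex 544/Em 590 nm) from resazurin via diaphorase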
G6PDH counter – counter-screen for G6PDH assay hits: L. mesenteroides G6PDH inhibition | Purified L. mesenteroides G6PDH, diaphorase/resazurin coupled fluorescence, 45 min | actives 0.12% (n = 200,000) | inhibition, % at 5 µM | AID 1020; in the data active = inhibition above about 50%
Diaphorase inh – inhibits diaphorase or chemically oxidizes, flagging diaphorase assay artifacts. inhibition, % at 20 µM. AID 1217. actives 0.69% (n = 190,000). diaphorase resazurin-to-resorufin fluorescence, NADH, 16 min; bacterial (C. kluyveri) enzyme, not human;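 active = primary screen inhibition at 20 µM above a set limit, cut at about 50% in these data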;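 also: plate controls were DMSO with full reaction for no effect and wells lacking NADH for full effect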
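Test system: Clostridium kluyveri diaphorase enzyme / Quantity: diaphorase at 0.14 U/mL in enzyme working solution / Incubation: 16-min room-temperature incubation before reading / Benchmarks: NADH-free wells as positive control, DMSO-only neutral wells / Signal: resorufin fluorescence 544/590 nm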
* = called active by the depositor; nt = no result given. Most compounds without a hit are left out; they make up all but 2.2% or so of the library.

SMILES	Diaph act CS	PMI act	ROMK mod	PMI act satM6P	G6PDH counter	Diaphorase inh
COc1cccc(/C=N/n2c(-c3n[nH]c4c3CCC4)n[nH]c2=S)c1O	0.4	0.8	nt	0.8	28	58*
CCNc1nc(NCC)nc(N/N=C/c2ccc(O)c(O)c2)n1	0.4	0.4	0.32	0.8	19	61*
COC(=O)c1ccc(N2C(=O)C3CC=CC(C)C3C2=O)cc1 (centres undefined)	0.9	1	0.25	0.9	6	7
Cc1ccc2cc(CCNC(=O)c3ccc(C)c([N+](=O)[O-])c3)c(=O)[nH]c2c1	0.4	0.9	0.19	1.2	-2	59*
O=C(COC(=O)/C=C/c1ccc(Br)o1)NCCCN1CCCC1=O	1	1.2	0.51	1	-1	-3
Fc1ccccc1/C=C1\CCCC2=C1NC(=S)NC2c1ccccc1F (centres undefined)	0.9	1.7	-0.15	2.2*	-4	8
COc1cccc(NC(=S)NN=C2CCC(C(C)(C)C)CC2)c1 (centres undefined)	1	1.5	-0.38	2.1*	3	4
N#CCCS(=O)(=O)c1nnnn1-c1ccccc1	0.9	1	-4.7*	1	-1	14
Cc1ccc(NC(=O)C(=O)NNC(=O)c2cccs2)cc1	0.9	1	2.9*	1	4	10
c1ccc(N2CCN(Cc3ccnc4ccccc34)CC2)cc1	0.9	1.5	-0.88	2*	1	11
Cc1cc2nc(CN(C)Cc3c(C(=O)N(C)C)nc4ccc(Cl)cn34)[nH]c2cc1C	0.9	1	-0.16	1	11	12
CC(C)CNC1=CC(=O)CC(c2ccco2)C1 (centres undefined)	0.4	0.6	nt	0.5	16	61*
Cc1cccc(/C=N/Nc2cc(N3CCOCC3)nc(N3CCOCC3)n2)c1	0.3	0.2	-2.3	0.3	30	72*
COc1ccc(S(=O)(=O)Nc2ccccc2C(N)=O)cc1OC	1.1	1.3	1.5	1.2	-2	-11
COc1cccc(NC(=S)N(CCCN2CCCC(C)C2)Cc2cccs2)c1 (centres undefined)	0.9	1	-1.9	1	8	7
CN1c2ccccc2N(C)C1(C)c1cccc2ccccc12	0.4	0.7	nt	1	-4	59*
CN(C)c1ccnc(Nc2ccccc2)c1C#N	0.9	1	nt	1.1	0	5
Cc1cc(C(=O)COc2ccccc2C(N)=O)c(C)n1CC1CCCO1 (centres undefined)	0.9	0.9	-1.3	0.9	6	7
Cc1c(Cl)cccc1NC(=O)C(=O)NNC(=O)c1ccccc1F	1.1	1.1	10*	1	5	-7
Oc1ccc(/C=N/n2cc(-c3ccccc3)[nH]c2=S)cc1	0.5	0.9	0.23	0.9	-12	53*
COc1ccc(S(=O)(=O)NC(CC(=O)NCc2ccco2)c2ccco2)cc1 (centres undefined)	0.8	0.9	nt	0.9	15	17
COc1ccc(C(=O)c2sc(NC(C)C)nc2N)cc1OC	1	1.1	-4.2*	1.1	11	3
C#Cc1ccc([C@H]2C=C(C(=O)N3CCN(Cc4ccc5c(c4)OCO5)CC3)O[C@@H](OCC)[C@@H]2CCCO)cc1	0.4	0.9	nt	0.9	7	55*
CCNc1nc(NCC)nc(N/N=C/c2ccc(N(C)C)cc2)n1	1.2	1.1	0.25	1.1	2	-16
COc1ccccc1CN(Cc1cc2cc(C)ccc2[nH]c1=O)Cc1nnnn1CC1CCCO1 (centres undefined)	0.9	0.9	-1.7	1	4	8
SMILES	Diaph act CS	PMI act	ROMK mod	PMI act satM6P	G6PDH counter	Diaphorase inh
Cc1cccc(NC(=O)CN2C(=O)N/C(=C/c3ccc(C)o3)C2=O)c1	0.8	0.9	nt	1	-18	24
Cc1ccc(S(=O)(=O)n2nc(C)cc2C)cc1	0.9	1.1	-0.47	1	2	6
COc1ccc(-c2nc(-c3cccc([N+](=O)[O-])c3O)cc(=O)o2)cc1OC	1	1	nt	1	-37	-3
COc1ccc(Cn2c(=O)c3cccnc3n(Cc3ccc([N+](=O)[O-])cc3)c2=O)cc1	1	1	2.8*	1	9	-1
CN(O)/C=c1/ccc2c(n1)C(=O)C=CC=2	0.3	0.3	0.89	0.3	58*	69*
COc1cc2c(cc1NC(=O)CSc1ccc(C)cc1)oc1ccccc12	0.7	0.9	nt	0.9	1	31
Cc1cccc(NC(=S)N2CCN(c3ccc(F)cc3)CC2)c1	1	1	-0.0089	1	25	0
Cn1cc(/C=C2\SC(=O)NC2=S)c2ccccc21	0.5	0.6	nt	0.5	11	54*
CCn1ncc(Br)c1C(=O)N(C)C12CC3CC(CC(C3)C1)C2	0.9	1	-4.5*	1	5	12
COc1cccc(Cn2cc(N)cn2)c1	nt	nt	0.031	nt	14	nt
O=c1[nH]c2ccccc2nc1C(Cl)c1ccccc1 (centres undefined)	0.8	1.6	1.3	2.1*	4	20
CC(=O)c1c(N2CCCC2)nc(=S)n(-c2ccccc2)c1C	0.5	1.1	-0.014	1.1	-5	54*
Cc1ccc(Cl)cc1NC(=S)NN	nt	nt	0.29	nt	nt	nt
O=C1/C(=C/c2ccco2)SC(=S)N1C1CCS(=O)(=O)C1 (centres undefined)	0.4	0.8	-0.89	0.5	13	61*
Cc1ccc(C(C(=O)NC2CCCCC2)N(Cc2ccco2)C(=O)Cn2cnc3ccccc32)cc1 (centres undefined)	0.9	0.9	-3.3*	0.9	2	12
CCCS(=O)(=O)N1CCC(C(=O)N2CCC(Cc3ccccc3)CC2)CC1	0.8	0.9	0.65	0.9	14	17
Cc1cc2cc(C(c3nnnn3CC3CCCO3)N3CCCc4ccccc43)c(=O)[nH]c2cc1C (centres undefined)	0.5	0.6	nt	0.8	22	50
CC(C)N1C(=O)CC(Nc2cccc3cccc(N)c23)C1=O (centres undefined)	0.5	0.7	nt	0.4	2	52*
Cc1ccc(S(=O)(=O)/N=C2/C=C(Sc3ncn[nH]3)C(=O)c3ccccc32)cc1	0.6	0	nt	0.1	40	36
CN(C(=O)CSc1nnnn1-c1ccccc1)C1CCS(=O)(=O)C1 (centres undefined)	1	1	1.5	1	0	4
COc1ccc(CCN2C(=O)CC(N3CCN(C/C=C/c4ccccc4)CC3)C2=O)cc1OC (centres undefined)	nt	nt	-0.075	nt	nt	nt
